The target in test [1] is T1, Steryl-sulfatase (Homo sapiens, UniProt P08842).
T1 sequence (P08842 whole entry): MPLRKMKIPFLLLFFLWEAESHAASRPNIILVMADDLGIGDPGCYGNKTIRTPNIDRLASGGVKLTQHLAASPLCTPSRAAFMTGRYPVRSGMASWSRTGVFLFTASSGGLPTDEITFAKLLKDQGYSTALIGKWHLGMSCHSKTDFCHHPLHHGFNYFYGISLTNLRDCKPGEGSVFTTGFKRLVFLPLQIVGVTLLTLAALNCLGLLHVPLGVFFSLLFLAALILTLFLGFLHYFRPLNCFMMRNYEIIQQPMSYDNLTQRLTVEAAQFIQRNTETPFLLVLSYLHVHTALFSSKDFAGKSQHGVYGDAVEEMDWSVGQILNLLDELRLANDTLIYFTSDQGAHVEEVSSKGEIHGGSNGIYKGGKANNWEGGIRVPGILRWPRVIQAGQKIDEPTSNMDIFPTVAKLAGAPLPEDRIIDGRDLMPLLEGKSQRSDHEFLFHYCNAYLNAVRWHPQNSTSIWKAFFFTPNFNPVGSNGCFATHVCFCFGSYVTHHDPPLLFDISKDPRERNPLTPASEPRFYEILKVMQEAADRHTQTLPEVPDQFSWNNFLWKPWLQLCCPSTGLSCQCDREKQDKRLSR
The experiment in a line: Inhibitory concentration against human steroid sulfatase expressed in CHO cells. Format: cell-based. The procedure, abridged:
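Intact recombinant CHO cells overexpressing STS, live-cell variant for reversible inhibitors; 4-methylumbelliferyl sulfate substrate at 0.5 mM, 4 h incubation with inhibitor; fluorimetric read-out of substrate cleavage, IC50 determined.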

Test [2] addresses T1, Steryl-sulfatase. The experiment in a line: Inhibitory concentration against human steroid sulfatase. The method, boiled down:
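Human STS purified to homogeneity from recombinant CHO cells; fluorimetric assay following cleavage of 4-methylumbelliferyl sulfate (fixed at 0.75 mM) at 37 °C, 1 h incubations with or without inhibitor. Initial velocity taken from the linear phase as fluorescence units per min; IC50 derived by a previously described method.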

Test [3] has as its target T1, Steryl-sulfatase. The test is described as follows: Inhibitory constant against human Steroid sulfatase. The procedure, abridged:
(§1)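 Purified human STS (from recombinant CHO cells) at 37 °C; 4-methylumbelliferyl sulfate cleavage monitored fluorimetrically, substrate varied 0.05–2 mM at several inhibitor concentrations. Initial velocities from the linear phase (fluorescence units per min); Ki calculated from Hanes plots ([S]/v versus [S]).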

The target of test [4] is T1, Steryl-sulfatase. The test is described as follows: Inhibitory constant against human steroid sulfatase. The method, boiled down: as §1

One may read the IC50 as the midpoint of a concentration-inhibition curve. Turning to `O=C(Cc1ccccc1)O[C@H]1C[C@H]2CC[C@@H](C1)N2C(=O)NS(=O)(=O)c1ccc(Cl)cc1`, the IC50 worked out at 6270 nM in test [1] and 910 nM in test [2].

Consider `CC(C)(C)OC(=O)N1CCC(C(=O)NS(=O)(=O)c2cc(Cl)cc(Cl)c2)CC1`, for which the IC50 in test [1] amounted to 1260 nM.

For orientation: Ki means the dissociation constant of the complex between target and ligand, obtained from inhibition or displacement. Low values mean tighter binding, high ones weaker binding. `CC(C)(C)OC(=O)N1CCC(C(=O)NS(=O)(=O)c2c(Cl)sc(Cl)c2Br)CC1`: the IC50 in test [1] amounted to 270 nM; in test [2], 26 nM. For the same molecule, the affinity in test [3] corresponds to a Ki of 12 nM.

As for `CC(C)(C)OC(=O)N1CCC(C(=O)NS(=O)(=O)c2ccc(Cl)cc2)CC1`, the IC50 in test [1] was 9800 nM; in test [2], 8600 nM. This molecule also had a Ki in test [4] of 16100 nM.

For `CC(C)(C)OC(=O)N1CCC(C(=O)NS(=O)(=O)c2cc(C(F)(F)F)cc(C(F)(F)F)c2)CC1`, the IC50 stood at 780 nM in test [1] and 210 nM in test [2]. The Ki in test [4] is 220 nM.

In test [1], `CC(C)(C)OC(=O)N1CCC(C(=O)NS(=O)(=O)c2c(Cl)cccc2Cl)CC1` returned an IC50 of 9900 nM.

Regarding `CC(C)(C)OC(=O)N1CCN(C(=O)NS(=O)(=O)c2ccc(Cl)cc2)CC1`, the figures for the IC50 in test [1] and in test [2] were 12000 nM and 3600 nM, respectively. For the same molecule, the affinity in test [4], expressed as Ki, was 14500 nM.

The values are drawn from ChEMBL document CHEMBL1144338, “N-Acyl arylsulfonamides as novel, reversible inhibitors of human steroid sulfatase” (Bioorg Med Chem Lett, 2005).
